pIC50: −log10 of the molar value. Calls of active or inactive are those of the source. The calls are words filed in the database; no cut-off is given here.
Key:
[1] = Chemical stability of the compound in presence of snake venom secretory phospholipase A2 after 24 hrs by MALDI-TOF MS analysis; type: physicochemical
Summary of the method: (§1)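 Formulated lipid suspensions (extruded through a 100 nm filter) were incubated with purified snake venom sPLA₂ (Agkistrodon piscivorus piscivorus and Naja mossambica mossambica) with stirring at 37 °C. Samples were taken at 2, 24 and 48 h for MALDI-TOF MS. The matrix was DHB and CF₃COONa in methanol with DPPG as internal standard. Hydrolysis was estimated as conversion of the conjugate.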

COLO 205 [2] = test: Induction of apoptosis in human COLO205 cells assessed as complete cell death at 100 uM; type: functional, cell-based
HT-29 [3] = test: Cytotoxicity against human HT-29 cells after 24 hrs by MTT assay; type: functional, cell-based; details: HT-29, 24 h
Summary of the method: (§2)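 Colon cancer cells were incubated with the substances for 24 h. Viability was then read by MTT assay 48 h after incubation. IC₅₀ values are mean SD, n ≥ 3.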

COLO 205 [4] = test: Induction of apoptosis in human COLO205 cells at 20 uM; type: functional, cell-based
COLO 205 [5] = test: Cytotoxicity against human COLO205 cells after 24 hrs by MTT assay; type: functional, cell-based; details: COLO 205, 24 h; summary of the method: as §2
HT-29 [6] = test: Cytotoxicity against human HT-29 cells after 24 hrs by MTT assay in presence of snake venom secretory phospholipase A2; type: functional, cell-based; details: HT-29, 24 h
[7] = tested on: secretory phospholipase A2; test: Chemical stability of the compound in presence of snake venom secretory phospholipase A2 after 48 hrs by MALDI-TOF MS analysis; type: physicochemical; details: read-out: Stability; summary of the method: as §1

SMILES	Stability [1]	Activity (COLO 205 [2])	pIC50 (HT-29 [3])	Activity (COLO 205 [4])	pIC50 (COLO 205 [5])	pIC50 (HT-29 [6])	remaining at 48 h [7] [%]
CCCCC/C=C/C=C1\C(=O)C=C[C@H]1C/C=C/CCCC(=O)O[C@H](COC(=O)CCCCCCCCCCCCCCCCC)COP(=O)([O-])OC[C@@H](O)CO.[Na+]	Unstable	Active	4.49	Active	4.77	5.19	
CCCCC/C=C/C=C1\C(=O)C=C[C@@H]1C/C=C/CCCC(=O)O			5.80		5.40		
CCCCC/C=C/C=C1\C(=O)C=C[C@H]1C/C=C/CCCC(=O)O[C@H](COCCCCCCCCCCCCCCCCCC)COP(=O)(O)OC[C@@H](O)CO		Active	5.22	Active	5.05	5.66	70

Source: ChEMBL document CHEMBL1208725, “Prostaglandin phospholipid conjugates with unusual biophysical and cytotoxic properties” (Bioorg Med Chem Lett, 2010)
